Results as given in ChEMBL document CHEMBL4665666, “Discovery and characterization of trypanocidal cysteine protease inhibitors from the 'malaria box'” (Eur J Med Chem, 2019).

Legend:
[1] = molecular target: Cruzipain (Trypanosoma cruzi) (UniProt P25779); test: Inhibition of recombinant Trypanosoma cruzi cruzain at 5 uM using Z-FR-AMC as substrate and measured at 12 sec interval for 5 mins without preincubation by fluorimetric analysis relative to control
In short: (§1)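 Recombinant rhodesain or cruzain (1 nM) in 0.1 M sodium acetate pH 5.5, 0.01% Triton X-100, 1 mM β-mercaptoethanol. Compound at a single concentration, either without or after 10 min enzyme pre-incubation. Inhibition is relative to DMSO, with E-64 as positive control. Done in duplicate (primary screen) or triplicate.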

[2] = molecular target: Cruzipain (Trypanosoma cruzi) (UniProt P25779); test: Inhibition of recombinant Trypanosoma cruzi cruzain at 5 uM using Z-FR-AMC as substrate preincubated for 10 mins followed by substrate addition and measured at 12 sec interval for 5 mins by fluorimetric analysis relative to control; details: time 15.0 min; in short: as §1
[3] = molecular target: Rhodesain (Trypanosoma brucei rhodesiense) (UniProt Q95PM0); test: Inhibition of recombinant Trypanosoma brucei rhodesain expressed in Pichia pastoris at 5 uM using Z-FR-AMC as substrate and measured at 12 sec interval for 5 mins without preincubation by fluorimetric analysis relative to control; in short: as §1
Chain of Rhodesain (Trypanosoma brucei rhodesiense) (Q95PM0 1-450): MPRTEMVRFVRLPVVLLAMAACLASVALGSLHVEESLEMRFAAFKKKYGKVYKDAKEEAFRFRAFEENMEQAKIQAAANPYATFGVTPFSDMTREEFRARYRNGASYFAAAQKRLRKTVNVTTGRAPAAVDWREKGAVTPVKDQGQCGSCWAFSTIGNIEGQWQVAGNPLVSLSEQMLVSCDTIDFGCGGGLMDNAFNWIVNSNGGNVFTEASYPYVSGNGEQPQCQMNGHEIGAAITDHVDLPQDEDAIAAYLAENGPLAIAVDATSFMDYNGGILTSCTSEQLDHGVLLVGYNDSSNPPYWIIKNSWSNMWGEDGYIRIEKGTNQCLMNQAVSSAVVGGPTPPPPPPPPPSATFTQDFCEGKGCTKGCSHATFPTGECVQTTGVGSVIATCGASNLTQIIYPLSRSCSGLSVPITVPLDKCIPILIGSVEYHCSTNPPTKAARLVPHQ

[4] = molecular target: Rhodesain (Trypanosoma brucei rhodesiense) (UniProt Q95PM0); test: Inhibition of recombinant Trypanosoma brucei rhodesain expressed in Pichia pastoris at 5 uM using Z-FR-AMC as substrate preincubated for 10 mins followed by substrate addition and measured at 12 sec interval for 5 mins by fluorimetric analysis relative to control; details: time 15.0 min; in short: as §1

Chain of Cruzipain (Trypanosoma cruzi) (P25779 123-467 limits assumed): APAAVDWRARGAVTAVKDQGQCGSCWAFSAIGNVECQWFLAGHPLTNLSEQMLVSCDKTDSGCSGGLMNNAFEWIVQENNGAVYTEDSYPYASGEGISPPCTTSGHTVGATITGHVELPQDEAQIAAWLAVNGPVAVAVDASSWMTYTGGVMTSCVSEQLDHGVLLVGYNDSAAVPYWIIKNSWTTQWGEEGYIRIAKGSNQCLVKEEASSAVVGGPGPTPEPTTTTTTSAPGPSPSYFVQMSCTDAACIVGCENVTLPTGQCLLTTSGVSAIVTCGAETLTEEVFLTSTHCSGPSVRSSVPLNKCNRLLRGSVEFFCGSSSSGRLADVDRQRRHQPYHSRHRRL

Row | Structure (SMILES) | inhibition [1] [%] | inhibition [2] [%] | inhibition [3] [%] | inhibition [4] [%]
1 | CCOC(=O)c1cnc2ccc(CC)cc2c1O | 6 | 5.8 | 0 | 52.4
2 | COc1nc(Nc2ccc(C(C)C)cc2)nc(OC)n1 | 16.8 | 44.2 | 25.9 | 53.8
3 | COc1ccc(C2c3ccc4ccccc4c3Oc3ncn(CCCN(C)C)c(=N)c32)cc1 (stereo not drawn) | 55.6 | 73.2 | 60.9 | 77.8
4 | COc1cc(C(=O)ON=C(N)Cc2cccc3ccccc23)cc(OC)c1OC | 14 | 51.1 | 0 | 46.8
5 | COc1cccc(C(=O)NC(c2ccc(C)cc2)c2cc(Cl)c3cccnc3c2O)c1 (stereo not drawn) | 8.7 | 54.5 | 31.4 | 43.9
6 | O=C(Nc1ccc(-c2nc3ccccc3[nH]2)cc1)c1ccc(Cl)c(Cl)c1 | 17.4 | 86.9 | 42.8 | 18.3
7 | Cc1ccc(Nc2nc(-c3ccccn3)cs2)cc1 | 17.3 | 19.8 | 4.7 | 80.9
8 | COc1cc(OC)c(N(C)C(=O)c2cc3c(s2)-c2ccccc2S(=O)(=O)C3)cc1Cl | 6.4 | 38.1 | 20.7 | 57.9
9 | CCOc1ccc(C2N(C)c3ccccc3N2C)cc1 | 21.8 | 48.3 | 30.3 | 57.7
10 | COc1ccc(/C=C2/SC(Nc3ccc(F)cc3)=NC2=O)c(OC)c1 | 29.3 | 54.4 | 21.4 | 54.8
11 | COCCN(C(=O)Cc1cccs1)C(C(=O)NCc1ccc(OC)cc1)c1ccc(C(C)C)cc1 (stereo not drawn) | 40.6 | 67.5 | 38.5 | 86.7
12 | CCCCCCc1cc2cc(-c3csc(/C=C/c4ccccc4)n3)c(=O)oc2cc1O | 8.9 | 38.3 | 28.6 | 51.2
13 | O=C(NC1CCN(Cc2ccccc2)CC1)c1cc(C(=O)NC2CCN(Cc3ccccc3)CC2)cc(C(=O)NC2CCN(Cc3ccccc3)CC2)c1 | 41 | 60.5 | 45.4 | 49.2
14 | CCCc1c(CC)c(=N)c2ccccc2n1C | 21.5 | 54.8 | 29.4 | 59.5
15 | O=C(NC1CCN(Cc2ccccc2)CC1)c1cc(-c2ccncc2)nc2ccc(Cl)cc12 | 15.2 | 56.5 | 20.9 | 41.2
16 | CC(C)OCc1cc(CN2CCN(c3cccc(Cl)c3)CC2)c(O)c2ncccc12 | 49 | 98.2 | 8.3 | 83.7
17 | COc1cc2c3cc1Oc1c(OC)c(OC)cc4c1C(Cc1ccc(O)c(c1)Oc1ccc(cc1)CC3N(C)CC2)N(C)CC4 (stereo not drawn) | 22.4 | 41.7 | 19.7 | 51.4
18 | COc1ccc(C2c3ccc4ccccc4c3Oc3ncn(CCCn4ccnc4)c(=N)c32)cc1OC (stereo not drawn) | 41.8 | 59.5 | 33.4 | 41
19 | O=C(Nc1cccc(-c2nc3ccccc3[nH]2)c1)c1cccc(NC(=O)c2ccco2)c1 | 96.7 | 94.7 | 40.1 | 53.9
20 | Cc1ccc(N2C(=O)C3C(C2=O)C2(c4ccccc4)C(=O)C3(c3ccccc3)C(c3ccccc3)=C2c2ccccc2)cc1 (stereo not drawn) | 9.2 | 33.6 | 22.3 | 56.3
21 | CCOc1ccccc1CNC(=O)C1c2ccccc2C(=O)N(CC(C)C)C1c1cccs1 (stereo not drawn) | 45.6 | 55.7 | 34.3 | 71.4
22 | COc1ccccc1C(=O)ON=C(N)Cc1cccc2ccccc12 | 32 | 54.9 | 1.4 | 54.3
23 | CCN(CC)CCNc1ncnc2c1[nH]c1ccc(Br)cc12 | 57 | 28.5 | 27.5 | 2.7
24 | Clc1ccc2[nH]c3c(NCCCN4CCOCC4)ncnc3c2c1 | 67 | 62.5 | 48.9 | 72.9
25 | CCCCCn1c(=N)n(CC(O)COc2cccc(C)c2)c2ccccc21 (stereo not drawn) | 55.2 | 87.2 | 40.2 | 69.9
26 | CC(O)(c1ccc(Cl)cc1)C(CN1CCCCC1)c1ccccc1 (stereo not drawn) | 11.9 | 54.1 | 13.9 | 50.4

Row | Structure (SMILES) | inhibition [1] [%] | inhibition [2] [%] | inhibition [3] [%] | inhibition [4] [%]
27 | COc1ccc(NC(=O)C2c3ccccc3C(=O)N(CC(C)C)C2c2cccs2)cc1 (stereo not drawn) | 3.3 | 0 | 0.1 | 78.7
28 | Fc1ccc2[nH]c3c(NCCCN4CCOCC4)ncnc3c2c1 | 50.7 | 63.9 | 17.6 | 41.6
29 | CN(N=O)C1=C(NC2CCCCC2)C(=O)c2ccccc2C1=O | 34.8 | 68.2 | 38.7 | 39.5
30 | O=C(CSc1ccc2nnc(-c3cccc(F)c3)n2n1)Nc1ccc2c(c1)OCO2 | 10.2 | 67.7 | 10.3 | 61.6
31 | Nc1ccc(-c2nc3cc(Oc4ccc(Oc5ccc6[nH]c(-c7ccc(N)cc7)nc6c5)cc4)ccc3[nH]2)cc1 | 88.6 | 91.5 | 13.3 | 78.2
32 | COc1ccc(OC)c(C2C3=C(CC(C)(C)CC3=O)N(c3ccc(Cl)c(Cl)c3)C3=C2C(=O)CC(C)(C)C3)c1 | 28.5 | 72 | 16.6 | 53.3
33 | COc1ccc(C(=O)NC(c2ccc(Cl)cc2Cl)c2cc(Cl)c3cccnc3c2O)cc1 (stereo not drawn) | 77.6 | 49.5 | 27.9 | 20.2
34 | COc1ccc(CNC(=O)c2cc3c(=O)n4ccccc4nc3n(CCc3ccccc3)c2=N)cc1 | 45.7 | 69.9 | 43.5 | 66.9
35 | Oc1ccc(C(=C(Cl)Cl)c2ccc(O)cc2)cc1 | 31.1 | 60.5 | 22.6 | 62.1
36 | O=C(c1ccccc1F)N(Cc1ccc(Cl)cc1)c1ccccn1 | 40.7 | 91.6 | 45.8 | 75
37 | CCc1ccc(Nc2cc(C)c3ccc(O)cc3n2)cc1 | 32.8 | 55 | 36.5 | 38.1
38 | CC(C)(C)c1ccc2c(c1)CN(Cc1ccc(Cl)cc1)CO2 | 52.3 | 51.5 | 28.8 | 61.3
39 | O=C1c2ccccc2-c2nnc(-c3ccc(Br)cc3)cc21 | 47.8 | 96.3 | 32.7 | 68.8
40 | COc1ccc(-c2nc3cc(Cc4ccc5[nH]c(-c6ccc(OC)cc6)nc5c4)ccc3[nH]2)cc1 | 100 | 79.9 | 98.6 | 98.7
41 | O=C(Nc1ccc(-c2nc3cc(NC(=O)c4ccc(Cl)cc4)ccc3[nH]2)cc1)c1ccc(Cl)cc1 | 15 | 35.3 | 4.6 | 56.1
42 | CCOc1cc(CNC(C)C(O)c2ccccc2)cc(Cl)c1OCC (stereo not drawn) | 21.7 | 46.8 | 32.9 | 61.8
43 | Nc1ccc(-c2nc3cc(Cc4ccc5[nH]c(-c6ccc(N)cc6)nc5c4)ccc3[nH]2)cc1 | 20.2 | 98.2 | 86.6 | 90.1
44 | Cc1ccccc1OCCSc1nc2ccc(NC(=O)c3ccccc3)cc2s1 | 52.3 | 76.7 | 48.3 | 59
45 | CCCCCC(=O)N1c2ccccc2N=C2CC(c3ccc(OC)c(OC)c3)CC(O)=C2C1c1ccc(C(F)(F)F)cc1 (stereo not drawn) | 17 | 50.7 | 26.7 | 46.4
46 | COc1ccc(C(=O)NC(c2ccccc2Cl)c2cc(Cl)c3cccnc3c2O)cc1 (stereo not drawn) | 17.1 | 100 | 29.4 | 49.4
47 | Cc1ccnc(NC(c2cccc(OCc3ccccc3)c2)c2ccc3cccnc3c2O)c1 (stereo not drawn) | 6.7 | 51.3 | 0 | 16.2
48 | O=C(O)C1Cc2c([nH]c3ccccc23)C(c2ccc(Cl)cc2Cl)N1 (stereo not drawn) | 5 | 9.5 | 0.7 | 78.6
49 | CCCOCc1cc(CN2CCN(c3cccc(Cl)c3)CC2)c(O)c2ncccc12 | 37.1 | 75.3 | 36.4 | 87.6
50 | CCC(C)NCC(O)(c1ccc(Cl)cc1)c1ccc(Cl)cc1 (stereo not drawn) | 32 | 67.2 | 29.1 | 80.9
51 | Cn1c(=O)c2cc(C(=O)NCCCN3CCCCCC3)sc2c2ccccc21 | 22.9 | 50.5 | 22.4 | 41.3
52 | COc1ccc(/C=C2/SC(=Nc3ccccc3)NC2=O)cc1 | 43.1 | 73.8 | 35.6 | 70.5
